How the values were obtained:
[1] = target: T1, Somatostatin receptor type 4 (Homo sapiens, UniProt P31391); assay: Inhibitory constant on human somatostatin receptor 4
In short: (§1)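 Competition binding against [¹²⁵I-Tyr¹¹]SRIF-14 on membranes from CHO-K1 cells stably expressing each human SRIF receptor subtype. Method adapted from Shimon et al. Ki is reported.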

[2] = target: Somatostatin receptor type 1 (Homo sapiens, UniProt P30872); assay: Inhibitory constant on human Somatostatin receptor type 1; in short: as §1
[3] = target: T2, Somatostatin receptor type 5 (Homo sapiens, UniProt P35346); assay: Inhibitory constant on human somatostatin receptor 5; in short: as §1
[4] = target: T3, Somatostatin receptor type 3 (Homo sapiens, UniProt P32745); assay: Inhibitory constant on human somatostatin receptor type 3; in short: as §1
[5] = target: T4, Somatostatin receptor type 2 (Homo sapiens, UniProt P30874); assay: (§2) Inhibitory constant on human Somatostatin receptor type 2; assay type: single protein; in short: as §1
[6] = target: T2, Somatostatin receptor type 5; assay: Inhibitory constant on human Somatostatin receptor type 5; in short: as §1
[7] = target: T3, Somatostatin receptor type 3; assay: Inhibitory constant on human Somatostatin receptor type 3; in short: as §1
[8] = target: T4, Somatostatin receptor type 2; assay: as §2; in short: as §1
[9] = target: T1, Somatostatin receptor type 4; assay: Inhibitory constant on human Somatostatin receptor type 4; in short: as §1
[10] = target: T2, Somatostatin receptor type 5; assay: Agonist activity on human somatostatin receptor 5; assay type: functional
In short: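 Confluent CHO-K1 cells expressing human sst₅ were washed in RPMI 1640 with 0.2% BSA at 37 °C, then preincubated 5 min with isobutylmethylxanthine. Cells were then incubated 20 min at 37 °C with forskolin plus increasing agonist concentrations.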

T2 sequence (P35346 whole entry): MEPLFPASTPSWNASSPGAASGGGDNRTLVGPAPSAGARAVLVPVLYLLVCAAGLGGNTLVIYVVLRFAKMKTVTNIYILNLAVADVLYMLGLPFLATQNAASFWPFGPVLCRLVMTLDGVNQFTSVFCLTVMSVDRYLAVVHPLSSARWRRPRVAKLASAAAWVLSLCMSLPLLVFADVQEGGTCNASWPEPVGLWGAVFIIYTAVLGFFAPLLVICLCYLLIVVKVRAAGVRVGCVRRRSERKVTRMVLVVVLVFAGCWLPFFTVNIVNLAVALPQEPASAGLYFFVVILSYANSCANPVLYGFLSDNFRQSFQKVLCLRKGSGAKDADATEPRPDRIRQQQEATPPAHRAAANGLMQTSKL
T1 sequence (P31391 whole entry): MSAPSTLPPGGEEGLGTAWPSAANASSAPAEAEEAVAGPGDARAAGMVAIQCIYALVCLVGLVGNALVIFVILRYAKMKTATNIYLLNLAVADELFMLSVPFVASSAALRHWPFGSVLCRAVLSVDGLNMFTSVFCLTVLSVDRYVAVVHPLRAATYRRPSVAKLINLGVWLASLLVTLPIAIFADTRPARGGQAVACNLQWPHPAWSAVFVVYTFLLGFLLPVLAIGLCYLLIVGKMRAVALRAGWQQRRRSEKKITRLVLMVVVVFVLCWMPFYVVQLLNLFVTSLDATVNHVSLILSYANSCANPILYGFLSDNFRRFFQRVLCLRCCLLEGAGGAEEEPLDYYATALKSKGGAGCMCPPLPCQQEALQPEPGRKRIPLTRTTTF
T4 sequence (P30874 whole entry): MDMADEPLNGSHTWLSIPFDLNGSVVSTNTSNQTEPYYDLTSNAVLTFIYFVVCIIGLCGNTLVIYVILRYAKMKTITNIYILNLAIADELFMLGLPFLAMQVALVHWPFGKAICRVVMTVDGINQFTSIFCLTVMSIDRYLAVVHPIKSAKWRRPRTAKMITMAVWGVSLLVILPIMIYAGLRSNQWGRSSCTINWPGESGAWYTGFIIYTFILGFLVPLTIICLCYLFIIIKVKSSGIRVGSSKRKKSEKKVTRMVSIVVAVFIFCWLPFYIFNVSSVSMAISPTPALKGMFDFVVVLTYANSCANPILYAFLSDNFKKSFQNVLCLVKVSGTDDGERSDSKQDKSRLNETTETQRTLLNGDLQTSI
Somatostatin receptor type 1, sequence (P30872 whole entry): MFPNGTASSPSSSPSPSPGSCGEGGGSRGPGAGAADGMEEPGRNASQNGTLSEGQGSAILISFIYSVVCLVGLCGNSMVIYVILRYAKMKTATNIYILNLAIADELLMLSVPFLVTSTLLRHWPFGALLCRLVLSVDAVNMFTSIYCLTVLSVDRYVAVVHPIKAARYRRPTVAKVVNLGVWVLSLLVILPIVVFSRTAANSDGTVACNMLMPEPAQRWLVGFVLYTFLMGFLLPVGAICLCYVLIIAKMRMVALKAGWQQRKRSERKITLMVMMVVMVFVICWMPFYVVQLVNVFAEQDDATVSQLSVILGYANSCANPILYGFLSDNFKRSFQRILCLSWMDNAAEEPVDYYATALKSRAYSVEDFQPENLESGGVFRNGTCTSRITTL
T3 sequence (P32745 whole entry): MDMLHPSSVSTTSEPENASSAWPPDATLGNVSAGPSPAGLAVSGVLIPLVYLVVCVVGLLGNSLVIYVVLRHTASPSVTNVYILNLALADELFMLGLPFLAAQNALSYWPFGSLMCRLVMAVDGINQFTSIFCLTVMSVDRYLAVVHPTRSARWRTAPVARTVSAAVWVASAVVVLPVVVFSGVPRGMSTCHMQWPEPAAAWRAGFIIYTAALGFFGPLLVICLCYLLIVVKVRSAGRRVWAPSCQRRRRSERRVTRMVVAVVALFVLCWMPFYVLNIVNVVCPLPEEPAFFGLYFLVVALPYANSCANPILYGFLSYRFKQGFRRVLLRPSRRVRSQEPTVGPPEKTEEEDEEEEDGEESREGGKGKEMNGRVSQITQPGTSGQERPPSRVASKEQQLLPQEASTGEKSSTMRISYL

Row | SMILES | Ki [1] | Ki [2] | Ki [3] | Ki [4] | Ki [5] | Ki [6] | Ki [7] | Ki [8] | Ki [9] | EC50 [10]
1 | NCCCc1nc(-c2c[nH]c3ccccc23)cn2cc(-c3ccccc3)nc12 | > 10 µM | 3.3 µM | 0.79 µM | 3.1 µM | 6 µM | – | – | – | – | –
2 | CC(C)(C(=O)NCCc1c[nH]c2ccccc12)c1cn2cc(Cc3ccccc3)nc(CCCN)c2n1 | 7.2 µM | 4.6 µM | 1.2 µM | 1.2 µM | 8.6 µM | – | – | – | – | –
3 | CCCCNC(=O)C(C)(C)c1cn2cc(-c3csc4ccccc34)nc(CCCN)c2n1 | > 10 µM | > 10 µM | 0.54 µM | 8.9 µM | > 10 µM | – | – | – | – | –
4 | c1ccc(Cc2nc(-c3ccccc3)cn3cc(-c4ccccc4)nc23)cc1 | – | > 5 µM | – | – | – | > 5 µM | > 5 µM | > 5 µM | > 5 µM | –
5 | CC(C)(C(=O)NCCN)c1cn2c(n1)C(Cc1c[nH]c3ccccc13)N=C(Cc1ccccc1)C2 (stereo unspecified) | – | > 10 µM | – | – | – | > 1 µM | > 10 µM | > 10 µM | > 10 µM | –
6 | CC(C)(C(=O)NCCc1c[nH]c2ccccc12)c1cn2cc(-c3csc4ccccc34)nc(CCCN)c2n1 | > 10 µM | 4 µM | 2.3 µM | 10 µM | 3.2 µM | – | – | – | – | –
7 | CC(C)(C(=O)NC1CCCCC1)c1cn2cc(-c3csc4ccccc34)nc(CCCN)c2n1 | > 10 µM | 9.7 µM | 0.36 µM | 3.7 µM | 9.5 µM | – | – | – | – | 1.6 µM
8 | NCCCc1nc(-c2cccc([N+](=O)[O-])c2)cn2cc(-c3ccccc3)nc12 | > 10 µM | 3.4 µM | 0.43 µM | 2.5 µM | 7.9 µM | – | – | – | – | –
9 | NCCCc1nc(-c2csc3ccccc23)cn2cc(-c3ccccc3)nc12 | 7.2 µM | 2.9 µM | 0.6 µM | 1.7 µM | 2.1 µM | – | – | – | – | –
10 | NCCCc1nc(-c2ccccc2)cn2cc(-c3ccccc3)nc12 | > 5 µM | > 5 µM | > 5 µM | > 5 µM | > 5 µM | – | – | – | – | –
